What was measured:
[1] = test system: K562 cells; conditions: cited from earlier work
[2] = test system: K562 cells; experiment: cGMP induction in K562 cells; format: cell-based, human; conditions: 6 h
Method in brief: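 Actively growing K562 cells were treated for 6 h with increasing concentrations of the test compound or hydroxyurea. cGMP was measured by non-radioactive enzyme immunoassay using the acetylation protocol, and protein by BCA assay. Data are means±Standard Errors.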

[3] = test system: K562 cells; experiment: HbF induction in K562 cells; format: cell-based, human; conditions: 72 h
[4] = test system: K562 cells; experiment: Cytotoxicity in K562 cells; format: cell-based, human; conditions: end of 72-h culture
Method in brief: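 Actively growing K562 cells were cultured for 72 h with increasing concentrations of the test compound. Terminal viability was scored by automated cell counting or trypan-blue exclusion, or by an ATP-based luminescence assay. Apoptosis was checked by Annexin V flow cytometry.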

[5] = test system: HbSS-Townes mice; experiment: Townes SCD model, 30 days daily oral dosing; format: in vivo; conditions: for percentage of sickled RBC: vehicle 56%
[6] = test system: HbSS-Townes mice; experiment: HbSS-Townes vaso-occlusive crisis model; format: in vivo; conditions: HU 100 mg/kg/day for ten days, P<0.05
[7] = test system: erythroid cells from CD34+ progenitors of SCD patients; experiment: HbF induction in SCD patient-derived erythroblasts; format: cell-based, human; conditions: 30 μM HU
Method in brief: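 CD34⁺ progenitors came from the blood or bone marrow of nine SCD donors. Cells grew seven days with 15% BIT 9500, 2 mM L-glutamine, IL-3 (10 ng/mL), IL-6 and SCF (100 ng/mL). CD36⁺ cells were then isolated and grown five days with SCF, IL-3 and EPO (2 UI/mL) plus DMSO, 30 μM hydroxyurea or 10 μM test compound. HbF⁺ cells (%) and HbF MFI were read by PE-anti-HbF FACS, gated LiveDead⁻/GPA⁺/Band3⁺.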

[8] = test system: mice; experiment: Classical fear conditioning model of learning and memory; format: in vivo; conditions: similar dose of both PDE9i
[9] = HU 100 mg/kg, 30 days, not significant

In the case of C[C@H](Cc1nc2c(cnn2-c2ccccc2Cl)c(=O)[nH]1)C(F)(F)F [BAY73-6691], the “HbF mRNA expression” value [1] is listed as “increased HbF mRNA expression”.

In the case of Nc1nc(-c2nn(Cc3ccccc3F)c3ncccc23)ncc1C1CC1 [BAY 41-2271], the “HbF mRNA expression” value [1] is given as “increased HbF mRNA expression”.

With NC(=O)NO [HU, Hydroxyurea] the cGMP induction [2] was “increases cGMP in a dose-dependent manner”, the “HbF induction (ELISA)” value [3] was “induced HbF in a dose-dependent manner” and the “Cytotoxicity (cell counts)” value [4] was “induction was accompanied by cytotoxicity”. The “percentage of sickled RBC” value ([5]; HU 25 mg/kg/day, 30 days) was 52%, the “percent F-cells” value ([5]; HU 25 mg/mL/day (so in the source), 30 days, vehicle 8.4%, not significant) was 13% and the “percentage of sickled RBC” value ([5]; HU 50 mg/kg/day, 30 days) was 49%. The “percent F-cells” value ([5]; HU 50 mg/mL/day (so in the source), 30 days, vehicle 8.4%, not significant) was 18%, the “WBC lower than vehicle” value ([5]; HU 100 mg/kg, 30 days) was 21% and the “reduction of MPO levels” value ([5]; HU 100 mg/kg, 30 days) was 2.1 fold. For the same molecule, the “reduction of lung arginase (compared with IMR-687)” value ([5]; HU 100 mg/kg, 30 days) was “less pronounced”, the “reduction of plasma free Hb levels” value ([5]; HU 100 mg/kg, 30 days) was “approximately 55%” and the “lung MPO levels” value ([5]; HU 100 mg/kg, 30 days, HbSS-Townes vehicle 3.1 mU/L, P<0.0001) was 1.5 mU/L. The plasma bilirubin ([5]; HU 100 mg/kg, 30 days, P<0.01) was 5 mg/dL, the “changes in reticulocyte counts, RBC, hematocrit and Hb (compared with IMR-687)” value ([5]; HU 100 mg/kg, 30 days, changes in Hb not significant) was “produced smaller changes” and the LDH levels [5, 9] was 121 AU. For the same molecule, the plasma nitrite levels [5, 9] was 1.23 mg/mL, the WBC count ([5]; HU 100 mg/kg, 30 days, vehicle 38.2×10^9/L) was 3.04e+10 L⁻¹ and the Mortality ([5]; HU 100 mg/kg/day) was “resulted in mortality in mice”. The “percent F cells” value ([5]; HU 100 mg/kg/day, 30 days, vehicle 8.4%) was 29.3%, the “percent sickled RBC” value ([5]; HU 100 mg/kg/day, 30 days, vehicle 56.3%) was 28.8% and the “changes in reticulocyte counts, RBC, hematocrit and Hb” value ([5]; HU 25 and 50 mg/kg, 30 days) was “only the change in reticulocyte counts was significant”. For the same molecule, the “reduction of markers of hemolysis (bilirubin, LDH)” value ([5]; HU 25 and 50 mg/kg, 30 days) was “did not produce a significant reduction”, the “lung MPO levels” value ([5]; lower doses of HU, 30 days) was “reduced MPO levels in the lungs” and the microvascular stasis ([6]; 1 h in normoxia, vehicle 33%) was 13%. The microvascular stasis ([6]; 4 h in normoxia, vehicle 16%) was 8%, the “percentage of F-cells (HbF positive)” value ([7]; five days, DMSO control 13.3%, n=7, P<0.01) was 22.2% and the “intensity of HbF staining (MFI)” value ([7]; five days, control 6073±1217, n=7, P=0.041) was 9744±2805. The “Cytotoxicity in patient-derived cultures” value ([7]; 9 cultures) was “cytotoxicity induced by HU in 2 cultures”.

For C[C@@H]1CN(Cc2ncccn2)C[C@H]1c1nc2c(cnn2C2CCOCC2)c(=O)[nH]1 [PF-04447943, 6-[(3S,4S)-4-methyl-1-(pyrimidin-2-ylmethyl)pyrrolidin-3-yl]-1-(tetrahydro-2H-pyran-4-yl)-1,5-dihydro-4H-pyrazolo[3,4-d]pyrimidin-4-one, reference compound], the conditioned fear responses [8] was “significantly increased conditioned fear responses”.

— paper PMC7049346 (Haematologica, 2019)
